Measured values gathered from unrelated publications.
Compare with care: the assays were run in different laboratories.
Target: Ephrin type-A receptor 5 (EPHA5, Homo sapiens, UniProt P54756)

| SMILES | read-out | mode | technique | tested at | endpoint | result |
| --- | --- | --- | --- | --- | --- | --- |
| FC(F)(F)c1ccc2c(c1)nc(-c1cccnc1)n2C1CC1 | cell-free assay | – | competition with immobilised ligand | 1 µM | remaining binding | 96% |
| Oc1ccc(-c2nc(-c3ccncc3)c(-c3ccc(F)cc3)[nH]2)cc1 | cell-free assay | – | – | 0.5 µM | remaining signal | 90.7% |
| O=C(Nc1cnn(-c2csc(C(=O)NC3COC3)c2)c1)Nc1ccccc1Cl | enzyme activity | inhibitor | – | 5 µM | remaining activity | 96.9% |
| CS(=O)(=O)NCC[C@H](NC(=O)c1cncc2c1cnn2-c1ccc(F)cc1)c1ccnc(S(C)(=O)=O)c1 | cell-free assay | – | competition with immobilised ligand | 1 µM | remaining binding | 100% |
| CC(C)c1ccc(NC(=O)c2cccs2)c(-c2nc3ccccc3[nH]c2=O)c1 | enzyme activity | inhibitor | – | 1 µM | activity vs control | 112% |
| CC(C)(C)c1nc(-c2cccc(NS(=O)(=O)c3c(F)cccc3F)c2F)c(-c2ccnc(N)n2)s1 | enzyme activity | inhibitor | radiometric | 1 µM | remaining activity | 116% |
| COc1cc2ncnc(Nc3ccc(Oc4ccccc4)cc3C)c2cc1OC | enzyme activity | inhibitor | – | 1 µM | inhibition | 5% |
| Cc1ccc(C(=O)Nc2ccc(CN3CCN(C)CC3)c(C(F)(F)F)c2)cc1C#Cc1cnc2cccnn12 | cell-free assay | – | – | 23.5 nM | remaining signal | 31% |
| COc1cc(-c2cc(-c3ccc(N4CCNCC4)cc3)cnc2C)cc(OC)c1OC | enzyme activity | inhibitor | – | 0.1 µM | inhibition | 5% |
| CNC(=O)c1cc(Oc2ccc(NC(=O)Nc3ccc(Cl)c(C(F)(F)F)c3)cc2)ccn1 | enzyme activity | inhibitor | – | 10 µM | inhibition | 92% |
| C#Cc1cccc(Nc2ncnc3cc(OCCOC)c(OCCOC)cc23)c1 | cell-free assay | – | – | 0.5 µM | remaining signal | 99.1% |
| C[C@H](NC(=O)c1cnc2n1[C@](C)(Cc1ccc(C#N)cc1)C(=O)N2c1cc(Cl)c(F)c(Cl)c1)C(=O)NC1(c2ccccn2)CC1 | cell-free assay | – | competition with immobilised ligand | 1 µM | remaining binding | 100% |
| COc1cc(Cl)c(C(=O)N[C@@H](CN[C@H]2CC[C@@H](N)CC2)Cc2ccc(C#N)cc2)cc1-c1ccc(CN[C@H](C)c2ccc(C)cc2)o1 | enzyme activity | inhibitor | – | 1 µM | remaining activity | 90% |
| N#CC1(c2ccccn2)CCN(Cc2cc(C(=O)N3CCCC3)c(=O)n3ccccc23)CC1 | cell-free assay | – | competition with immobilised ligand | 1 µM | remaining binding | 100% |
| CCN(CC)CCNC(=O)c1c(C)[nH]c(/C=C2\C(=O)Nc3ccc(F)cc32)c1C | enzyme activity | inhibitor | – | 10 µM | inhibition | 58% |
| Cc1noc([C@H]2C[C@@H](c3ccc(C(F)(F)F)cc3)CN(C(=O)N3CCS(=O)(=O)C3)C2)n1 | cell-free assay | – | competition with immobilised ligand | 1 µM | remaining binding | 100% |
| Nc1ncnc2occ(-c3ccc(NC(=O)Nc4cc(C(F)(F)F)ccc4F)cc3)c12 | cell-free assay | – | – | 20 µM | remaining signal | 0.05% |
